SMILES strings stand for the structures. ≈ marks a conversion by molar mass, not a printed value. Calls of active or inactive are those of the source. The calls are words filed in the database; no cut-off is given here.

6 compounds from ChEMBL document CHEMBL2429813, “Phomapyrrolidones A-C, antitubercular alkaloids from the endophytic fungus Phoma sp. NRRL 46751” (J Nat Prod, 2013) can be followed below.

Experiment [1] concerns Mycobacterium tuberculosis. As to the kind of experiment: Antitubecular activity against Mycobacterium tuberculosis […] assessed as growth inhibition after 4 days by microplate Alamar blue assay. The settings on record: 96 h. The experiment is classed as functional. In short, it runs like this:
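Replicating M. tuberculosis […] cultures in microplate alamar blue (resazurin) format. MIC was read out and reported in μg/mL, with μM in parentheses. Rifampin and isonicotinylhydrazine served as positive controls.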
Background: The colour change of resazurin is a common sign of viable cells or microbes.

In the next experiment the test system is SF-268. As to the kind of experiment: Cytotoxicity against human SF268 cells at 5 uM after 72 hrs by Alamar blue assay. The experiment is classed as functional, cell-based. In short, it runs like this: (§1)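 The human cancer cell panel was assayed by resazurin (alamarBlue) read-out, with 5.0 μM as the highest concentration tested and doxorubicin as the positive control. The procedure follows an earlier report.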

The subject of experiment [2] is Mycobacterium tuberculosis. As to the kind of experiment: Antitubecular activity against Mycobacterium tuberculosis […] assessed as growth inhibition by low oxygen recovery assay. The format is functional. In short, it runs like this:
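Non-replicating M. tuberculosis […] under low-oxygen conditions, with growth assessed on recovery (LORA). Endpoint was MIC, in μg/mL with μM in parentheses. Rifampin and isonicotinylhydrazine were the positive controls.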

The test system of another experiment is MDA-MB-231. As to the kind of experiment: Cytotoxicity against human MDA-MB-231 cells at 5 uM after 72 hrs by Alamar blue assay. The format is functional, cell-based. The method, boiled down: as §1
The test system of a further experiment is PC-3M. The experiment is described as follows: Cytotoxicity against human PC3M cells at 5 uM after 72 hrs by Alamar blue assay. The experiment is classed as functional, cell-based. In short, it runs like this:
as §1

The next experiment has as its system Vero. The experiment is described as follows: Cytotoxicity against African green monkey Vero cells after 72 hrs by MTS-PMS assay. The format is cell-based. The settings on record: Chlorocebus sabaeus. In short, it runs like this: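 Vero cells were assayed by MTS-PMS colorimetric read-out, with rifampin as the positive control. The procedure follows an earlier report. Values are given as IC50.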
Background: Formazan colour is commonly taken as a measure of viable cells.

The next experiment concerns MCF7. The experiment is described as follows: Cytotoxicity against human MCF7 cells at 5 uM after 72 hrs by Alamar blue assay. The experiment is classed as functional, cell-based. In short, it runs like this: as §1
In a further experiment the test system is NCI-H460. As to the kind of experiment: Cytotoxicity against human NCI-H460 cells at 5 uM after 72 hrs by Alamar blue assay. The format is functional, cell-based. The method, boiled down:
as §1

Consider `CC1=C[C@@]2(C)C(=C(C)[C@H]3[C@H]4C[C@@H](C)C[C@@H](C)[C@@H]4[C@@H]4Oc5ccc(cc5)C[C@H]5C(=O)NC(=O)[C@@H]5C(=O)[C@H]2[C@H]43)[C@H]1C`, for which the MIC in experiment [1] came to 5.9 µg/mL (≈ 11.2 µM); in experiment [2] it was 15.4 µg/mL (≈ 29.2 µM). Also, the outcome with SF-268, in the experiment with MDA-MB-231, in the experiment with PC-3M, in the experiment on MCF7 and in the experiment on NCI-H460 was inactive. Further, the IC50 in the experiment on Vero turned out to be 32.4 µM.
For `NNC(=O)c1ccncc1` [ISONIAZID], the values for the MIC in experiment [1] and in experiment [2] were 0.03 µg/mL (≈ 0.219 µM) and above 17.5 µg/mL, respectively.
For `CO[C@H]1/C=C/O[C@@]2(C)Oc3c(C)c(O)c4c(O)c(c(/C=N/N5CCN(C)CC5)c(O)c4c3C2=O)NC(=O)/C(C)=C\C=C\[C@H](C)[C@H](O)[C@@H](C)[C@@H](O)[C@@H](C)[C@H](OC(C)=O)[C@@H]1C` [RIFAMPIN], the MIC in experiment [1] was 0.07 µg/mL (≈ 0.0851 µM); in experiment [2] it was 0.1 µg/mL (≈ 0.122 µM). This compound registered an IC50 with Vero of 132 µM.
For the compound `CC1=C[C@@]2(C)C(=C(C)[C@H]3[C@H]4C[C@@H](C)C[C@@H](C)[C@@H]4[C@@H]4Oc5ccc(cc5)C[C@@H]5C(=O)N(C)C(=O)[C@H]5C(=O)[C@H]2[C@H]43)[C@H]1C`, the MIC in experiment [1] and in experiment [2] was above 100 µg/mL each time. Besides, the result in the experiment on SF-268, in the experiment with MDA-MB-231, in the experiment with PC-3M, in the experiment with MCF7 and in the experiment on NCI-H460 was inactive. The IC50 with Vero is 145 µM.
Turning to `CC1=C[C@@]2(C)C(=C(C)[C@H]3[C@H]4C[C@@H](C)C[C@@H](C)[C@@H]4[C@@H]4Oc5ccc(cc5)C[C@@H]5C(=O)NC(=O)[C@H]5C(=O)[C@H]2[C@H]43)[C@H]1C`, the MIC in experiment [1] was 20.1 µg/mL (≈ 38.1 µM); in experiment [2] it was 41.1 µg/mL (≈ 77.9 µM). For the same compound, the result in the experiment with SF-268, in the experiment with MDA-MB-231, in the experiment with PC-3M, in the experiment on MCF7 and in the experiment on NCI-H460 was inactive. Moreover, in the experiment on Vero, half-maximal inhibition (IC50) required 33.6 µM.
With `CC1=C[C@@]2(C)C(=C(C)[C@H]3[C@H]4C[C@@H](C)C[C@@H](C)[C@@H]4[C@@H]4Oc5ccc(cc5)CC5(O)NC(=O)C6(O[C@H]56)C(=O)[C@H]2[C@H]43)[C@H]1C` (some centres not stated), the values for the MIC in experiment [1] and in experiment [2] were 5.2 µg/mL (≈ 9.56 µM) and 13.4 µg/mL (≈ 24.6 µM), respectively. Moreover, the outcome in the experiment with SF-268, in the experiment with MDA-MB-231, in the experiment on PC-3M, with MCF7 and with NCI-H460 was inactive. Also, the IC50 with Vero was 35.7 µM.

One may read the MIC as the lowest concentration found to suppress growth. By IC50 is commonly meant the concentration at which inhibition is half-maximal.
